Measurements taken from ChEMBL document CHEMBL2057189, “Functional characterization of recombinant hyoscyamine 6β-hydroxylase from Atropa belladonna” (Bioorg Med Chem, 2012).
Activity calls are given as the source filed them. No cut-off for these calls is given here.

Assays:
Atropa belladonna [1] = test: Activity at Atropa belladonna recombinant hycosamine 6beta-hydroxylase expressed in Escherichia coli assessed as hydroxylated product formation at 0.2 mM after 1 hr by ESI-MS analysis
How it was run: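 Ni-NTA-purified His-tagged AbH6H, E. coli-expressed. Analogue at 0.2 mM final replaced (−)-hyoscyamine in 50 mM Tris/HCl pH 7.6 with 0.4 mM FeSO4, 4 mM sodium ascorbate, 1 mM 2-oxoglutaric acid and 2 mg/mL catalase at 34 °C. The reaction was quenched with saturated Na2CO3 (pH ~9.5) and extracted with EtOAc. Conversion to products was checked by ESI-MS.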

Atropa belladonna [2] = test: Inhibition of Atropa belladonna recombinant hycosamine 6beta-hydroxylase expressed in Escherichia coli using hyoscyamine as substrate assessed as inhibition of hydroxylated product formation at 0.1 mM after 1 hr by HPLC analysis
How it was run: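 Purified AbH6H was assayed in 50 mM Tris/HCl pH 7.6 with 0.4 mM FeSO4, 4 mM ascorbate, 1 mM 2-oxoglutarate, 2 mg/mL catalase and 0.2 mM (−)-hyoscyamine, plus 0.1 mM analogue, at 34 °C. After Na2CO3 quench and EtOAc extraction, 6β-hydroxyhyoscyamine was quantified by C18 HPLC (UV 210 nm, water/H3PO4–MeOH gradient). Inhibition was scored as reduced product formation.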

Atropa belladonna [3] = test: Activity at Atropa belladonna recombinant hycosamine 6beta-hydroxylase epoxidase activity expressed in Escherichia coli assessed as scopolamine formation at 0.2 mM after 1 hr by ESI-MS analysis
How it was run: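 C-terminally His6-tagged A. belladonna H6H expressed in E. coli JM109 and Ni-NTA purified. Substrate (0.2 mM final) incubated at 34 °C in 50 mM Tris/HCl pH 7.6 with 0.4 mM FeSO4, 4 mM sodium ascorbate, 1 mM 2-oxoglutarate and 2 mg/mL catalase. Quenched with saturated Na2CO3 to pH ~9.5 and extracted with EtOAc. Products detected by ESI-MS.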

SMILES: CN(C)c1ccc(CC(=O)O[C@H]2C[C@H]3CC[C@@H](C2)N3C)cc1
- Activity (Atropa belladonna [1]): Active

SMILES: CN1CCC(OC(=O)Cc2ccccc2)CC1
- Activity (Atropa belladonna [1]): inactive
- inhibition (Atropa belladonna [2]): inactive

SMILES: CN1[C@@H]2C=C[C@H]1C[C@@H](OC(=O)[C@H](CO)c1ccccc1)C2
- Activity (Atropa belladonna [3]): Active
- Activity (Atropa belladonna [1]): Active

SMILES: CN1C2CC[C@@H]1C[C@H](OC(=O)CCc1ccccc1)C2 (single isomer, unassigned)
- Activity (Atropa belladonna [1]): inactive
- inhibition (Atropa belladonna [2]): inactive

SMILES: CN1C2CC[C@@H]1C[C@H](OC(=O)c1ccccc1)C2 (single isomer, unassigned)
- Activity (Atropa belladonna [1]): Active

SMILES: C[N+]1(C)C2C[C@H](OC(=O)[C@H](CO)c3ccccc3)C[C@@H]1[C@H]1OC21 (single isomer, unassigned)
- Activity (Atropa belladonna [1]): inactive
- inhibition (Atropa belladonna [2]): 7%

SMILES: O=C(Cc1ccccc1)O[C@@H]1CC2CC[C@H](C1)O2 (single isomer, unassigned)
- Activity (Atropa belladonna [1]): inactive
- inhibition (Atropa belladonna [2]): inactive
